Measurements published in the EternaBench riboswitch data.

System: MS2 coat protein
Assay: apparent Kd, MS2 coat protein; higher = weaker binding; RNA-MaP array; FMN 200 µM where present
How it was run: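 Stalled E. coli RNA polymerase transcribed each design on Illumina sequencing-chip clusters. The clusters were titrated with SNAP-549-labelled MS2 coat protein, starting at 0.7 or 1.5 nM and doubling up to 3 µM, first without ligand and then with constant ligand, in 100 mM Tris-HCl pH 7.5, 80 mM KCl, 4 mM MgCl2, BSA, DTT, yeast tRNA and Tween-20. Green signal was normalised to red-channel RNA signal and to the control-cluster median Fmax. The apparent Kd is the median of filtered binding-curve fits made for each cluster.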

[1] = designed as: OFF switch for flavin mononucleotide, no ligand
[2] = ligand present: flavin mononucleotide, designed as: OFF switch for flavin mononucleotide
[3] = ligand present: flavin mononucleotide, designed as: ON switch for flavin mononucleotide
[4] = designed as: ON switch for flavin mononucleotide, no ligand

Sequence | apparent Kd [1] [nM] | apparent Kd [2] [nM] | apparent Kd [3] [nM] | apparent Kd [4] [nM]
AGAAACUACGAGAAGGACAUAUGACUAAGACUAAACAUGAGGAUCACCCAUGUAGGAUAUCGUAGUUUCAGGAUCGUGAGAUCA | 5.75 | 7.87 |  | 
ACAUGAGGAUCACCCAUGUAAAGCGAGGAUAUUUCACUGCACAUGAGGUUCGCCCAUGUUCUGCGGAAGAAGGUGCAAAUAAUU |  |  | 28.1 | 
CCGGCUGCCGUGAGGAUAUGCCCGCGCGCCCGCGGGCAGAAGGCACAUGAGGAUCACCCAUGUCCUGCGGUCCC | 17.4 | 19.9 |  | 
CAGUACUGAGGAUAUACAUGAGGAUCACCCAUGUGUUCGUGGUAGGAUAUCCGCAAAAGUAGAAGCCAGAAGGAGAUGUGCGUG | 17.7 | 13.9 |  | 
GUCAGCUCGUGAGGAUAUACAUGUGCUGGAUACAGCACUAAAGAUUUCACAUGAGGAUCACCCAUGUAGAAGGCACGAGCUGAU | 16.9 | 38 |  | 
GGAUCAUAUGUCAGGAUAUGCAGGUCCUUGGAUCUGCAGAAGGGACAUGAGGAUCACCCAUGUCAUGAAGAUCC | 35.6 | 202 |  | 
GUGGCUAGUGCAGGAUAUCGGCGCGUGUAGUGUCGAGAAGGGCACAUGAGGAUCACCCAUGUGAUCAAUCACUGCUAAGGCCGC | 5.12 | 5.38 |  | 
GGACGUGUCGUUUACAUGAGGAUCACCCAUGUCGAUGGACAUGAGGAUAUGGAUCCGAAUCGGAUCCAGAAGGCAUGCACGUCC |  |  | 18.9 | 85.3
CCCUAGGUAGGAUAUACUUGGACUCGGCUGAUGUGCCUAAAACAUGAGGAUCACCCAUGUAGAAGGACUAAGGC | 12.6 | 11.6 |  | 
AGGAAGUAAGGAUAUGCUGCUCGUCACUUGCGUGAUGAGUAGCAGAAGGUACAUGAGGAUCACCCAUGUAAAGA | 23.7 | 20.6 |  | 
GCUCGAUGAGCUGUCUACAUGAGGAUCACCCAUGUAGAUGGGCAGGAUAUUUACGUGCUUUAUGUAGAGAAGGGCCCAUCGAGC |  |  | 28.8 | 
AGCAUGUAAGGAUAUGUAACGCGGCUUUCAUUCGCCGUCCCACAGAAGGUACAUGAGGAUCACCCAUGUGCUCC | 38.1 | 87.6 |  | 
UAGAAGUCAGGAUAUGCAUGGCGGGACUUGCGUCGUGGCGUGCAGAAGGGACAUGAGGAUCACCCAUGUGGAGA | 117 | 369 |  | 
GAGAGAUAGUAGGAUAUUCUGUACGGGUGACCAGGAGAAGGACUAACAUGAGGAUCACCCAUGUGGCUGGUCAU | 15.9 | 16.2 |  | 
CCUCCACAUGAGGAUCACCCAUGUCAGGAUAUCGUGUGUUUUUUUUCGGUCUUUCGUGCGAGAAGGGACGUCUU | 30.5 | 33.8 |  | 
AUGCUUCACACAGGAUAUACAUGAGGAUCACCCAUGUGUCCAAAGUAGCUGACACGAGCUACGCGGUAGAAGGGUGUGAAGCAU | 17.3 | 54.3 |  | 
UAGCGCUGUCGAGAGGAUAUGCGGUGAUGGACAUGAGGAUCACCCAUGUUAGCGAUAGCAUUACGGUAGAAGGCUCUACAGCUGU |  |  | 36 | 245
UUACCUUAUGAGAAGGCGAUCAUGAAACAUGAUCGAGGAUAUCAUGUAAACAUGAGGAUCACCCAUGUAUGGGUAUUAUGGUAC |  |  | 27.8 | 86.6
GUACCUUAUGAGAAGGCGAUCAUGAAACAUGAUCGAGGAUAUCAUGUAAACAUGAGGAUCACCCAUGUAUGGGUAUUAUGGUAU |  |  | 11.3 | 43.9

Sequence | apparent Kd [1] [nM] | apparent Kd [2] [nM] | apparent Kd [3] [nM] | apparent Kd [4] [nM]
GGCGAGUAAGGAUAUUUUAACCUACAGACGAGUGAUGGUUAAGAGAAGGUACAUGAGGAUCACCCAUGUCAUCC | 16.2 | 19.8 |  | 
AGAUAACACCAGAAGGACAUGAGGAUCACCCAUGUAGGAUAUGGGCAUCACUCGAGAAAGAAACGACCAAAUGGACACGCGGUC |  |  | 9.46 | 80.1
UGUCGGAGCAGAGGAUAUUACAUGAGGAUCACCCAUGUACGAACCAAUAGCUGGAAACAGCAAUGUAAGAAGGCUGCUCCGACA | 11.3 | 79 |  | 
GGGUACAUCGUAGGAUAUCAUGUAAAUACAUGAGGAUCACCCAUGUCGAUGGAGACAUCGGAGAUUGAGAAGGCCGAUGUACCG |  |  | 17.9 | 206
AAUUUACAGGGAGGAUAUACAUGAGGAUCACCCAUGUAAUCAUAUGAUAUUUUUUUUGUAUGAGUGUAGAAGGCCCAAAUAAAA | 9.32 | 11.1 |  | 
AGAUCAUCAGGAUAUACAUGGGUGAAAAAAGUAUAUCCACUACAUGAGGAUCACCCAUGUAGAAGGGAUGAUCA | 17.3 | 15.1 |  | 
AGUGCCAUGUAGAAGGCAGAUCUGAUUCAGAUCUGAGGAUAUACAUGAGGAUCACCCAUGUAAAUGCACUGCACGAGAGUGCAA | 12 | 43.9 |  | 
AUGCUUCACACAGGAUAUACAUGAGGAUCACCCAUGUGUCCUCCGUAGCUGACACCAGCUACGCUGUAGAAGGGUGUGAAGCAU | 261 | 201 |  | 
GAAAUGAUGAUAGGAUAUCCACAGACAUGAGGAUCACCCAUGUUUAUGGGACGAAUCCUUGUGCAGGAGAAGGAUCGUCACUAU | 64.7 | 39.5 |  | 
AUGAGGUCAGGAUAUGCAUGGCGGGACUUGCGUCGUGGCGUGCAGAAGGGACAUGAGGAUCACCCAUGUGGACC | 36.4 | 39.5 |  | 
GGUUAUGAAGGAUAUACAUGAGGAUCACCCAUGUUACGUACUUCGGGAUUCUGCCAGUGUAGAAGGUCAUGUCU | 24.3 | 49.2 |  | 
UGGCGACAUGAGGAUCACCCAUGUAUUUCCAGUUAAGGAUAUAGGUGCUAGCAACGGCAGCUAGAAGGUGAGAUAA |  |  | 58 | 42
UACCACCGCACGGACACGCCGAGUCAGGAUAUACAUGAGGAUCACCCAUGUGAAGGCCGGCUCGUGUAGAAGGGACAGGCGUUG | 5.43 | 6.72 |  | 
AUCAGCUCGUCAGGAUAUACAUCACUGCUUCGGCAGUGUAUUAAGAUCACAUGAGGAUCACCCAUGUAGAAGGGACGAGCUGAU | 31.7 | 310 |  | 
UCAUUUAUUACAGGAUAUGUUAGUAUACAGUUGUUUGGUUAUUACUUAUUAACAGAAGGGUAGAACAUGAGGAUCACCCAUGUA |  |  | 40.7 | 80.4
CCGCCCUGAGGAUAUCCACCCUCAUACAUGAGGAUCACCCAUGUUCACCCUUGGGUUCCCGGAGAAGGCAGUUUUC | 306 | 521 |  | 
ACUAGAUGAGGAUAUGCACAUUUUAGUGUUCCUCUAGAUUAACAUGAGGAUCACCCAUGUAGAAGGCGUCAUUA | 68 | 76.6 |  | 
AAAUAAAGCAGUGUGGUAAGAUCACAUGAGGAUCACCCAUGUAAGGAUAUGACGAGCAAAGCUCGUCAGAAGGUACGUCACUGC | 34 | 133 |  | 
ACGAAGACACAAAUGUUCCACGGUGCAGAAGGGUCCCUCACAUGAGGAUCACCCAUGUAACUCGGACAGGAUAUGCUCUUGGGA |  |  | 5.86 | 47.4

Sequence | apparent Kd [1] [nM] | apparent Kd [2] [nM] | apparent Kd [3] [nM] | apparent Kd [4] [nM]
CUUUUGUGAGGAUAUCAGUAGUAAAUAAAUAAAUUUACUACUGAGAAGGCACAUGAGGAUCACCCAUGUUCCUC | 39.1 | 292 |  | 
GGUCGUCCCAUUAACAUGAGGAUCACCCAUGUCAAAAGACAUGAGGAUAUGCUACCUAAUUGGUAGCAGAAGGCAUGGACGACC |  |  | 84.7 | 1170
GUCAGCUCGUGAGGAUAUACAACACUGCUUCGGCAGUGUAUUAAGAUCACAUGAGGAUCACCCAUGUAGAAGGCACAAGCUGAU | 15.9 | 271 |  | 
UGAAAUCAUGUAGGAUAUGCAUGGCGAAGCUACGCAGAAGGACAUGAGGAUCACCCAUGUUAUAGCUACCCAGUUCGGUGGCAA | 141 | 118 |  | 
UCUUUCUUUGUGAGGAUAUGCCCAAAUAAAAGCGGGCAGAAGGCACAUGAGGAUCACCCAUGUUCUGCGGUUUU | 54.5 | 486 |  | 
UAUAUGUCAGGAUAUCGCAACUGCGCGCGCAAGAAUCAUAACGAGAAGGGACAUGAGGAUCACCCAUGUACACU | 18.6 | 25.7 |  | 
GAUUUAGAGCAGGAUAUCAUAGAAUUAUAUGAAUGAGAAGGGCUCACAUGAGGAUCACCCAUGUGGUCCUAGAU | 21.1 | 167 |  | 
CCGCAAAAGCAGGAUAUCGUAUCGGAUACGAUACGAGAAGGGUUUACAUGAGGAUCACCCAUGUUCCUUAGCGG | 31.5 | 36 |  | 
UUACCUCAUGAGAAGGACAUGAGGAUCACCCAUGUAGGAUAUCGUGGGACACUGGUAUUGAAUCUUCGGAUUCAAUACCUGUGU |  |  | 29 | 465
UUUAUUUUUAGAGGAUAUAUUGUGUGUGAGAGAAUAGAAGGCUAAACAUGAGACACACACAUGAGGAUCACCCAUGUUAUGUUU |  |  | 52 | 62.6
ACGGCAAUCACAGGAUAUGGUUACAUGAGGAUCACCCAUGUCUAGGGUCUAAUUAGGUAUAACUACCAGAAGGGUGAAGGCCUA | 97.1 | 80.1 |  | 
CGAUCGUUGCAGAAGGUUAAAAUUUUAUCUACAUGUUUAACAUGAGGAUCACCCAUGUUUAUGAUGAAGGAUAUGCAAGGGUCG | 6.76 | 6.18 |  | 
CUCUUGUUAGGAUAUCAAACUGGCGGCGGAGCCGGCAGUAGUGAGAAGGGACAUGAGGAUCACCCAUGUAAGAA | 81.9 | 155 |  | 
AGUCGGAGCAGAGGAUAUACAUGAGGAUCACCCAUGUAAAUGAAUGAAGCCAGGAAACUGGCAAUGUAGAAGGCUGCUCCGACA | 18 | 52.8 |  | 
ACUGUUUGACUCCUCUUAUACAUGAGGAUCACCCAUGUUAUCGAGGAUAUGCAUUAGAGUGUUUAGCAGAAGGCGAUGUAAUUG | 6.72 | 14.4 |  | 
GUAGAGUAAGGAUAUCGUGAAUAGGAUAGAAUGGUUAGAAACGAGAAGGUACAUGAGGAUCACCCAUGUAAUGU | 20.7 | 21.3 |  | 
AUUUUACAUGAGGAUCACCCAUGUUUUGGUGGAUCAGGAUAUAGAUCGGAUGAGUUCUGGCUAGAAGGGAUAUAUA |  |  | 86.5 | 93.6
CUGAUGUUAGGAUAUCAGGCGCCCGCCACUGGCAAGGCGCAUGAGAAGGGACAUGAGGAUCACCCAUGUAGUAA | 26.3 | 55.7 |  | 
